This is an account of results in ChEMBL document CHEMBL1134834, “Quinoxalinylethylpyridylthioureas (QXPTs) as potent non-nucleoside HIV-1 reverse transcriptase (RT) inhibitors. Further SAR studies and identification of a novel orally bioavailable hydrazine-based antiviral agent” (J Med Chem, 2001).

Series [1] concerns Human immunodeficiency virus 1. Put plainly: Inhibition of HIV-1-p24 antigen production in monocyte-macrophages (in vitro anti-HIV-1 activity). Format: functional, organism-based. In short, it runs like this:
(§1)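 Macrophages from adherent PBMC (10^6/mL, RPMI-1640 with 20% heat-inactivated FCS), 10^5 per well, >95% pure, infected with monocytotropic HTLV-III Ba-L. Antiviral activity read 14 days after infection. […] SI = IC50/EC50. AZT control run in parallel.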

The target of series [2] is Human immunodeficiency virus type 1 reverse transcriptase (Human immunodeficiency virus 1, UniProt Q72547, V106A). Description: Inhibition of HIV-1 Mutant HIV-1 RT enzymes containing the single amino acid substitution V106A.
In series [3] the target is T1, Human immunodeficiency virus type 1 reverse transcriptase (Human immunodeficiency virus 1, UniProt Q72547). Put plainly: Inhibition of HIV-1 wild-type RT.
Series [4] concerns CEM-SS. Put plainly: (§2) Concentration which results in 50% survival of uninfected untreated control CEM-SS cells (cytotoxicity of the compound). The class given is cell-based. The settings on record: Homo sapiens.
Series [5] in a line: Selectivity index (IC50/EC50) was determined in C8166 cells. The class given is functional.
Series [6] deals with C8166. Put plainly: Antiviral activity alone against HIV-IIIB in C8166 cells. Format: functional, cell-based. The settings on record: Homo sapiens. In short, it runs like this: (§3)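 C8166 CD4+ T-cell line (HTLV-I genome, only tat expressed) acutely infected with lymphocytotropic HIV-1 IIIB. […] Read-out is HIV-p24 antigen in supernatants. AZT positive control was run at the same time. SI = IC50/EC50.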

Series [7] is described as follows: (§4) cytotoxicity on normal human lymphocytes(HL) (O.D.=0.114+/-0.01). The settings on record: read-out: TC50 (the source's name).
In series [8] the target is Human immunodeficiency virus type 1 reverse transcriptase (Human immunodeficiency virus 1, UniProt Q72547, Y188L). Description: Inhibition of HIV-1 Mutant HIV-1 RT enzymes containing the single amino acid substitution Y188L.
Series [9] addresses Human immunodeficiency virus type 1 reverse transcriptase (Human immunodeficiency virus 1, UniProt Q72547, K103N). Description: Inhibition of HIV-1 Mutant HIV-1 RT enzymes containing the single amino acid substitution K103N.
The subject of series [10] is Human immunodeficiency virus 1. Put plainly: Concentration which produces a 50% survival of HIV-1 infected cells relative to uninfected control C8166 cells. Format: functional, organism-based. The settings on record: Human immunodeficiency virus 1, C8166.
Series [11] relates to Human immunodeficiency virus 1. Put plainly: Inhibition of HIV-1-p24 antigen production in monocyte-macrophages (cytotoxicity of the compound). The class given is organism-based. In short, it runs like this: as §1
The subject of series [12] is NIH3T3. Description: (§5) cytotoxicity on 3T3 fibroblasts (3T3F) murine cell line (O.D.=0.131+/-0.014). Format: functional. The settings on record: Mus musculus, read-out: TC50 (the source's name).
Series [13] addresses T1, Human immunodeficiency virus type 1 reverse transcriptase. Description: Inhibition of HIV-1 Mutant HIV-1 RT enzymes containing the single amino acid substitution […].
Series [14] in a line: Selectivity index (IC50/EC50) was determined in CEM-SS cells. Format: functional. In short, it runs like this: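 CEM-SS (T4 lymphocyte) cells infected with wild-type HIV-1 were scored for protection from virus-induced cell death. […] SI = IC50/EC50. An AZT-treated positive control was run in parallel under identical conditions.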
For series [15], the system named is Daudi. Description: cytotoxicity on Daudi Human(DH) cell line (O.D.=0.129+/-0.018). Format: functional. The settings on record: read-out: TC50 (the source's name).
The species entered for series [16] is Mus musculus. Description: cytotoxicity on NSO murine cell line (O.D.=0.125+/-0.015). Format: functional. The settings on record: read-out: TC50 (the source's name).
The subject of series [17] is C8166. Description: Synergistic antiviral activity with AZT (DDI), against HIV-IIIB in C8166 cells. The class given is functional, cell-based. The settings on record: Homo sapiens. In short, it runs like this:
(§6)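 C8166 cells infected with HIV-IIIB and treated with compound combined with AZT (or DDI). Combination index calculated by the Chou-Talalay multiple drug effect analysis under both mutually exclusive and mutually nonexclusive assumptions.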

In series [18] the test system is CEM-SS. Put plainly: Concentration which produces a 50% survival of HIV-1 infected cells relative to uninfected control CEM-SS cells (in vitro anti-HIV activity). The class given is functional, cell-based. The settings on record: Homo sapiens. In short, it runs like this: (§7)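 CEM-SS T4 lymphocytes infected with wild-type HIV-1. Protection from virus-induced cell death is scored against an AZT-treated positive control run under identical conditions. […] SI = IC50/EC50.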

A short description of series [19]: Selectivity index between IC50 of HIV-1-p24 and EC50 of HIV-1-p24 (IC50/EC50). Format: functional. In short, it runs like this: as §1
Series [20] addresses Human immunodeficiency virus type 1 reverse transcriptase (Human immunodeficiency virus 1, UniProt Q72547, Y181I). Put plainly: Inhibition of HIV-1 Mutant HIV-1 RT enzymes containing the single amino acid substitution Y181I.
In series [21] the test system is C8166. Put plainly: Synergistic antiviral activity of AZT (DDI) with the compound, against HIV-IIIB in C8166 cells. The settings on record: Homo sapiens. The class given is functional, cell-based. In short, it runs like this: as §6
Series [22] relates to C8166. Put plainly: (§8) Concentration which results in 50% survival of uninfected untreated control C8166 cells (cytotoxicity of the compound). The settings on record: Homo sapiens. Format: functional, cell-based. In short, it runs like this: (§9)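 Toxicity in uninfected C8166 cells by MTT reduction to formazan, read spectrophotometrically.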
A short description of series [23]: as §4. Format: functional. The settings on record: read-out: TC50 (the source's name).
For series [24], the system named is Murine cell line. The series is described as §5. The class given is functional. The settings on record: Mus musculus, read-out: TC50 (the source's name).
Series [25] concerns CEM-SS. The description is as §2. The class given is functional, cell-based. The settings on record: Homo sapiens, read-out: IC50 (the source's name).
A short description of series [26]: (§10) Cytotoxicity on normal human lymphocytes(HL) (O.D.=0.114+/-0.01). The class given is functional. The settings on record: read-out: TC50 (the source's name).
Series [27] concerns NIH3T3. Put plainly: Cytotoxicity on 3T3 fibroblasts (3T3F) murine cell line (O.D.=0.131+/-0.014). Format: functional. The settings on record: Mus musculus, read-out: TC50 (the source's name).
Series [28] concerns C8166. Put plainly: (§11) Selectivity index was determined in C8166 cells. The class given is functional, Homo sapiens. In short, it runs like this:
as §3

The subject of series [29] is Daudi. Put plainly: Cytotoxicity on Daudi Human(DH) cell line (O.D.=0.129+/-0.018). The settings on record: read-out: TC50 (the source's name). Format: functional.
The species entered for series [30] is Mus musculus. Put plainly: Cytotoxicity on NSO murine cell line (O.D.=0.125+/-0.015). The settings on record: read-out: TC50 (the source's name). The class given is functional.
A short description of series [31]: Selectivity index was (IC50/EC50) determined in C8166 cells. The class given is functional.
The nature of series [32]: as §10. The settings on record: read-out: TC50 (the source's name).
Series [33] in a line: as §11. The class given is functional. In short, it runs like this: as §3
Series [34] is described as follows: Selectivity index was determined in CEM-SS cells. Format: functional. In short, it runs like this:
as §7

Series [35] relates to Daudi. Description: Cytotoxicity against Daudi Human(DH) cell line (O.D.=0.129+/-0.018). The settings on record: read-out: TC50 (the source's name). Format: functional.
Series [36] has as its system NIH3T3. Description: Cytotoxicity against 3T3 fibroblasts (3T3F) murine cell line (O.D.=0.131+/-0.014). The class given is functional. The settings on record: Mus musculus, read-out: TC50 (the source's name).
Series [37] deals with C8166. The description is as §8. Format: cell-based. The settings on record: Homo sapiens. In short, it runs like this:
as §9

Series [38] is filed under the species Mus musculus. Description: Cytotoxicity against NSO murine cell line (O.D.=0.125+/-0.015). The class given is functional. The settings on record: read-out: TC50 (the source's name).
The nature of series [39]: Cytotoxicity against normal human lymphocytes(HL) (O.D.=0.114+/-0.01). The settings on record: read-out: TC50 (the source's name).

On to `O=c1c2cccn2c2ccc(F)cc2n1CC/N=C(\S)Nc1ccc(Br)cn1`, for which the concentration for a half-maximal effect (EC50) in [1] came out at 0.004 µM; in [6], 0.066 µM; in series [10], 0.032 µM; in [17] it was 0.057 µM; in series [18] it was 0.063 µM; in series [21], 0.085 µM. The Ki amounted to 0.04 µM in [2]; 0.029 µM in [3]; 1.2 µM in series [8]; 0.65 µM in series [9]; 0.7 µM in series [13]; 1 µM in [20]. For the same molecule, the IC50 in series [4] was more than 200 µM; in [11], 49 µM; in [22] it was 15 µM. The SI in series [5] was 468; in [14], more than 3170; in series [19], 12200. For the same molecule, the CC50 came to 20 µM in series [7], 20 µM in [12], 19 µM in [15] and 20 µM in [16].

On to `O=c1c2cccn2c2ccc(Cl)cc2n1CCNC(=S)Nc1ccc(Br)cn1`, for which the Ki in series [2] was found to be 0.02 µM; in series [3], 0.02 µM; in series [8] it was 0.9 µM; in series [9] it was 0.15 µM; in series [13], 0.16 µM; in series [20], 0.24 µM. Moreover, the SI in series [5] is on record as 123; in [14] it was more than 1080. Also, the EC50 in [10] was found to be 0.061 µM; in [18], 0.0018 µM. The CC50 in [23] is 970 µM; in series [24], 980 µM; in series [15], 960 µM; in series [25] it was more than 2 µM; in series [16], 970 µM. The IC50 in [22] was determined as 7 µM.

`S=C(NCCOc1nc2cc(Cl)ccc2n2cccc12)Nc1ccc(Br)cn1`: the Ki came out at 0.12 µM in [2]; 0.1 µM in [8]; 0.21 µM in [9]; 0.12 µM in series [13]; 0.09 µM in series [20]. The CC50 in series [26], in series [27], in series [29] and in [30] was more than 1000 µM each time. In series [10], the concentration for a half-maximal effect (EC50) turned out to be 0.025 µM. The molecule also came in with an SI in series [28] of 3720. In addition, in series [22], the 50% inhibitory concentration (IC50) is 93 µM.

As for `Fc1cccc2c1nc(OCCNC(=S)Nc1ccc(Br)cn1)c1cccn12`, the inhibition constant (Ki) came out at 0.029 µM in series [2]; 0.058 µM in series [3]; 0.7 µM in series [8]; 0.35 µM in series [9]; 0.15 µM in series [13]; 0.3 µM in series [20]. Moreover, the CC50 in [26] was more than 1000 µM; in series [25], more than 2 µM; in [27] it was more than 1000 µM; in series [29] it was more than 1000 µM; in series [30], more than 1000 µM. Besides, the SI in [31] was 6250; in series [14] it was more than 690. The figures for the concentration for a half-maximal effect (EC50) in series [10] and in [18] were 0.02 µM and 0.0029 µM, respectively. The same molecule registered an IC50 in series [22] of 125 µM.

Regarding `O=c1c2cccn2c2c(F)cccc2n1CCNC(=S)Nc1ccc(Br)cn1`, the inhibition constant Ki in series [2] worked out at 0.06 µM; in series [3] it was 0.04 µM; in [8], 0.2 µM; in series [9], 0.4 µM; in series [13], 0.8 µM; in [20], 0.9 µM. The CC50 was 510 µM in series [32]; more than 2 µM in [25]; 500 µM in series [27]; 510 µM in series [29]; 520 µM in series [30]. For the same molecule, the SI is 105 in [33] and more than 110 in series [34]. Moreover, the EC50 in [10] was found to be 0.2 µM; in series [18], 0.0019 µM. In series [22], the IC50 is 21 µM.

Regarding `O=c1c2cccn2c2ccccc2n1CCNC(=S)Nc1ccc(Br)cn1`, the inhibitory constant (Ki) in series [2] was found to be 0.112 µM; in series [3], 0.058 µM; in [8], 2.5 µM; in series [9], 0.1 µM; in [13] it was 0.105 µM; in [20] it was 4 µM. Moreover, the CC50 in [35], in [36], in series [38] and in series [39] was 800 µM throughout. Further, the IC50 in series [37] was 17 µM. Besides, the midpoint of the response in series [10], the EC50, lay at 0.38 µM.
